Assay results gathered from unrelated publications.
Each line is one published result; the experiments were not run side by side.
Target: Myosin light chain kinase 2, skeletal/cardiac muscle (MYLK2, Homo sapiens, UniProt Q9H1R3)

| Structure (SMILES) | effect on | technique | concentration | remaining binding [%] |
| --- | --- | --- | --- | --- |
| CCN1CCN(Cc2ccc(C(=O)Nc3ccc(C)c(Oc4ccc5c(c4)CC(=O)N5)c3)cc2C(F)(F)F)CC1 | binding | competition with immobilised ligand | 1 µM | 100 |
| CC1CCCN1c1nccc(-c2cnn3ncccc23)n1 (stereo not drawn) | binding |  | 1 µM | 100 |
| Cc1nc(C2CCN(C(=O)c3ccc(OC(F)(F)F)cc3N)CC2)c2ncc(N3CCN(C)CC3)cc2n1 | cell-free assay | competition with immobilised ligand | 1 µM | 87 |
| O=C(c1ccc(Nc2ncc(Cl)c(-c3ccc(Cl)s3)n2)cc1)N1CCC(N2CCCC2)CC1 | binding | competition with immobilised ligand | 1 µM | 2.4 |
| O=C(N1CCS(=O)(=O)CC1)N1C[C@H](c2ccc(OC(F)(F)F)cc2)C[C@H](c2nc(C3CC3)no2)C1 | cell-free assay | competition with immobilised ligand | 1 µM | 100 |
| C=CC(=O)N1CCC(C(=O)NCC(=O)N2CCN(c3nc(-c4cnc(N)nc4C(F)F)nc(N4CCOCC4)n3)CC2)CC1 | binding | competition with immobilised ligand | 1 µM | 97 |
| Cc1c(C(=O)O)cc(-c2ccc(C3CCNCC3)cc2)c2ccc(-c3ccc(C(F)(F)F)cc3)cc12 | binding | competition with immobilised ligand | 1 µM | 100 |
| COc1cnc(Nc2cccc(S(N)(=O)=O)c2)nc1N1CCN(c2ccccc2)C(=O)C1 | binding | competition with immobilised ligand | 1 µM | 100 |
| O=C(c1ccc(Nc2nccc(-c3cc4ccccc4s3)n2)cc1)N1CCC(N2CCCC2)CC1 | binding | competition with immobilised ligand | 1 µM | 0.8 |
| CNCc1ccccc1-c1csc([C@H](C)Nc2nc(C)nc3cc(OC)c(OC)cc23)c1 | cell-free assay | competition with immobilised ligand | 1 µM | 100 |
| COc1ncc2cc3ccccc3nc2c1C#N | binding | competition with immobilised ligand | 5 µM | 84 |
| c1cnn2ncc(-c3ccnc(N4CCC45COC5)n3)c2c1 | binding |  | 1 µM | 77 |
| Cc1cc(NC(=O)c2cccc(S(F)(F)(F)(F)F)c2)cc(-n2ccn3nc(-c4cccnc4)cc23)c1 | cell-free assay | competition with immobilised ligand | 1 µM | 100 |
| C[C@H]1CCN(c2nccc(-c3cnn4ncccc34)n2)C1 | binding |  | 1 µM | 79 |
| COc1cc(-c2cn(C3CCc4c(F)cccc4N(CC(F)(F)F)C3=O)nn2)ccc1-n1cnc(C)c1 (stereo not drawn) | cell-free assay | competition with immobilised ligand | 1 µM | 100 |
| CN(C)c1nccc(-c2cnn3ncccc23)n1 | binding |  | 1 µM | 100 |
| O=C(NCC1CCOCC1)c1n[nH]cc1NC(=O)c1c(F)cccc1F | binding | competition with immobilised ligand | 1 µM | 100 |
| CN(c1nccc(-c2cnn3ncccc23)n1)C1CC1 | binding |  | 1 µM | 100 |
| CNC(=O)[C@@H]1CC[C@@H](n2c(-c3ccc4cnccc4c3)nc3ccc(C(=O)NCc4cccc(C(N)=O)c4)cc32)C1 | binding | competition with immobilised ligand | 1 µM | 100 |
| N[C@H]1CCN(c2nccc(-c3cnn4ncccc34)n2)C1 | binding |  | 1 µM | 92 |
| Cc1cnc(Nc2ccc(C(=O)N3CCC(N4CCCC4)CC3)cc2)nc1-c1cc2ccccc2s1 | binding | competition with immobilised ligand | 1 µM | 1.8 |
